Series [1] has as its target T1, C-C chemokine receptor type 2 (Homo sapiens, UniProt P41597). The experiment in a line: Displacement of [125I]MCP1 from CCR2 in human PBMC at 1 uM after 30 mins by gamma counter. On the technique in general: Displacement assays read how much labelled ligand stays bound in the presence of the test substance.
Target sequence in this assay (P41597 whole entry, looked up): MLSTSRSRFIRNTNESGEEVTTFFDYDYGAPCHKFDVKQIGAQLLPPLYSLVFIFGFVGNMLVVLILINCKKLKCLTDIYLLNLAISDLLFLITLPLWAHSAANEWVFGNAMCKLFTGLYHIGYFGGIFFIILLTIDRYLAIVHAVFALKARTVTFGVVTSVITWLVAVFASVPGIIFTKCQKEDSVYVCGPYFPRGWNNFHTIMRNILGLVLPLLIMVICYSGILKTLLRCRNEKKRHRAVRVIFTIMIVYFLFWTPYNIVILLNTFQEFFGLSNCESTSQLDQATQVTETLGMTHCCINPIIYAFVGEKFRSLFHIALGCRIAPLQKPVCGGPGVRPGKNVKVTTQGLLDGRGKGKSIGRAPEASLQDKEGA
The target in series [2] is T1, C-C chemokine receptor type 2. The experiment in a line: Displacement of [125I]MCP1 from CCR2 in human PBMC after 30 mins by gamma counter.
Target sequence in this assay (P41597 whole entry): as the sequence (P41597 whole entry, looked up) above
In a further series the test system is Mus musculus. The series can be described thus: Dose normalized AUC in mouse at 10 mg/kg, po. To be noted: in vivo. In kind it is ADME, organism-based. The arrangement: dose 10 mg/kg, route oral. In a few lines: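 Mouse oral PK screen by cassette dosing at 10 mg/kg, three animals per cassette. AUC is dose-normalized.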
The target of series [3] is C-C chemokine receptor type 2 (Mus musculus, UniProt P51683). The experiment in a line: Displacement of [125I]MCP1 from mouse CCR2 after 30 mins by gamma counter.

pIC50: −log10 of the molar value.

The text below walks through data of ChEMBL document CHEMBL1949557, “Discovery of INCB3284, a Potent, Selective, and Orally Bioavailable hCCR2 Antagonist” (ACS Med Chem Lett, 2011).

C-C chemokine receptor type 2 (Mus musculus, UniProt P51683), sequence (P51683 whole entry): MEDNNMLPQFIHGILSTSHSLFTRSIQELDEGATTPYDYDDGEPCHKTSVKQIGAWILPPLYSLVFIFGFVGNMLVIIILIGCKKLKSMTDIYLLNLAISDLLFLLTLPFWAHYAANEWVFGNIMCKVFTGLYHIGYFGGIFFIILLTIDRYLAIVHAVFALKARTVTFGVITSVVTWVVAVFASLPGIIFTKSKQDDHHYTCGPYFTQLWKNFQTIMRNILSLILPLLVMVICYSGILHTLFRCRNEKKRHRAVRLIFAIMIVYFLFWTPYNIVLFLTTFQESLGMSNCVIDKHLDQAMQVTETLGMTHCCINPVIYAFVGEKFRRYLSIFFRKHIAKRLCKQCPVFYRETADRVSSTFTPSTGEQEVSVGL

`COc1ccc([C@]2(O)CC[C@@H](N3CC[C@@H](NC(=O)CNC(=O)c4cccc(C(F)(F)F)c4)C3)CC2)cn1`: the inhibition (as a rule, how much of the control response was suppressed) in series [1] is below 50%. On to `O=C(CNC(=O)c1cccc(C(F)(F)F)c1)N[C@@H]1CCN([C@H]2CC[C@@](O)(c3ccncn3)CC2)C1`, for which the negative-log IC50 (pIC50) (commonly the negative decadic logarithm of the IC50, by convention in mol/L) in series [2] was 8.11. The AUC/dose in the series on Mus musculus was determined as 930 nM·h.

The compound `O=C(CNC(=O)c1cccc(C(F)(F)F)c1)N[C@@H]1CCN([C@H]2CC[C@](O)(c3cccnn3)CC2)C1` came in with an inhibition in series [1] below 50%. `O=C(CNC(=O)c1cccc(C(F)(F)F)c1)N[C@@H]1CCN([C@H]2CC[C@@](O)(c3ccnnc3)CC2)C1` gave a pIC50 in series [2] of 8.31. The AUC/dose with Mus musculus amounted to 80 nM·h. Compound `O=C(CNC(=O)c1cccc(C(F)(F)F)c1)N[C@@H]1CCN([C@H]2CC[C@@](O)(c3ncccn3)CC2)C1` gave a pIC50 in series [2] of 7.99. The AUC/dose with Mus musculus was found to be 1442 nM·h. In the same order, the values of `Cc1ccc([C@]2(O)CC[C@H](N3CC[C@@H](NC(=O)CNC(=O)c4cccc(C(F)(F)F)c4)C3)CC2)cn1` are 8.62 and 127 nM·h. `O=C(CNC(=O)c1cccc(C(F)(F)F)c1)N[C@@H]1CCN([C@H]2CC[C@](O)(c3ncccn3)CC2)C1`: the inhibition in series [1] was below 50%.

Consider `O=C(CNC(=O)c1cccc(C(F)(F)F)c1)N[C@@H]1CCN([C@H]2CC[C@](O)(c3ccccn3)CC2)C1`, for which the inhibition in series [1] is below 50%. Regarding `O=C(CNC(=O)c1cccc(C(F)(F)F)c1)N[C@@H]1CCN([C@H]2CC[C@@](O)(c3cnccn3)CC2)C1`, in series [2], the pIC50 was 7.96. In the series on Mus musculus, this compound yielded an AUC/dose of 1550 nM·h. In series [2], `O=C(CNC(=O)c1cccc(C(F)(F)F)c1)N[C@@H]1CCN([C@H]2CC[C@@](O)(c3cncnc3)CC2)C1` had a negative logarithm of the IC50 (pIC50) of 7.85. As for `O=C(CNC(=O)c1cccc(C(F)(F)F)c1)N[C@@H]1CCN([C@H]2CC[C@](O)(c3cncnc3)CC2)C1`, the inhibition in series [1] was below 50%. `Cc1ccc([C@]2(O)CC[C@H](N3CC[C@H](NC(=O)CNC(=O)c4cccc(C(F)(F)F)c4)C3)CC2)cc1` gave a pIC50 in series [2] below 6.00.

On to `O=C(CNC(=O)c1cccc(C(F)(F)F)c1)N[C@@H]1CCN([C@H]2CC[C@](O)(c3ccncc3)CC2)C1` (mixture of isomers), for which the inhibition in series [1] is below 50%. In series [2], `O=C(CNC(=O)c1cccc(C(F)(F)F)c1)N[C@@H]1CCN([C@H]2CC[C@@](O)(c3ccncc3)CC2)C1` had a negative-log IC50 (pIC50) of 8.37. In the series on Mus musculus, this compound returned an AUC/dose of 100 nM·h. As for `CCOc1ccc([C@]2(O)CC[C@H](N3CC[C@@H](NC(=O)CNC(=O)c4cccc(C(F)(F)F)c4)C3)CC2)cn1`, in series [2], the pIC50 is 8.49. In the series on Mus musculus, this compound yielded an AUC/dose of 287 nM·h.

The compound `O=C(CNC(=O)c1cccc(C(F)(F)F)c1)N[C@@H]1CCN([C@H]2CC[C@](O)(c3cccnc3)CC2)C1` displayed an inhibition in series [1] below 50%. With `O=C(CNC(=O)c1cccc(C(F)(F)F)c1)N[C@@H]1CCN([C@H]2CC[C@](O)(c3ccnnc3)CC2)C1`, the inhibition in series [1] is below 50%. The compound `O=C(CNC(=O)c1cccc(C(F)(F)F)c1)N[C@@H]1CCN([C@H]2CC[C@@](O)(c3cccnc3)CC2)C1` showed a pIC50 in series [2] of 8.59. In addition, the AUC/dose with Mus musculus stood at 50 nM·h.

`O=C(CNC(=O)c1cccc(C(F)(F)F)c1)N[C@@H]1CCN([C@H]2CC[C@@](O)(c3ccccn3)CC2)C1` had a pIC50 in series [2] of 8.49. In the series with Mus musculus, the AUC/dose came out at 2812 nM·h.

On to `Cc1ccc([C@]2(O)CC[C@@H](N3CC[C@@H](NC(=O)CNC(=O)c4cccc(C(F)(F)F)c4)C3)CC2)cn1`, for which the inhibition in series [1] was below 50%. On the same count and under the same terms, under `CCOc1ccc([C@]2(O)CC[C@@H](N3CC[C@@H](NC(=O)CNC(=O)c4cccc(C(F)(F)F)c4)C3)CC2)cn1` stands below 50%. In series [2], `O=C(CNC(=O)c1cccc(C(F)(F)F)c1)N[C@@H]1CCN([C@H]2CC[C@@](O)(c3cccnn3)CC2)C1` showed a pIC50 of 8.14. The compound also showed an AUC/dose in the series on Mus musculus of 155 nM·h. As for `Cc1ccc([C@]2(O)CC[C@H](N3CC[C@@H](NC(=O)CNC(=O)c4cccc(C(F)(F)F)c4)C3)CC2)cc1`, the negative logarithm of the IC50 (pIC50) is 9.00 in series [2] and 7.74 in series [3]. Turning to `O=C(CNC(=O)c1cccc(C(F)(F)F)c1)N[C@@H]1CCN([C@H]2CC[C@](O)(c3cnccn3)CC2)C1`, the inhibition in series [1] was below 50%.

In the case of `O=C(CNC(=O)c1cccc(C(F)(F)F)c1)N[C@@H]1CCN([C@H]2CC[C@](O)(c3ccncn3)CC2)C1`, the inhibition in series [1] is below 50%.
